ChEMBL document CHEMBL1127082, “3,4-Dihydroxychalcones as potent 5-lipoxygenase and cyclooxygenase inhibitors” (J Med Chem, 1993)

Key:
[1] = biological target: T1, Polyunsaturated fatty acid 5-lipoxygenase (Rattus norvegicus, UniProt P12527); test: In vitro inhibition against 5-lipoxygenase in RBL-1 cells was determined; format: cell-based
T1 sequence (P12527 whole entry): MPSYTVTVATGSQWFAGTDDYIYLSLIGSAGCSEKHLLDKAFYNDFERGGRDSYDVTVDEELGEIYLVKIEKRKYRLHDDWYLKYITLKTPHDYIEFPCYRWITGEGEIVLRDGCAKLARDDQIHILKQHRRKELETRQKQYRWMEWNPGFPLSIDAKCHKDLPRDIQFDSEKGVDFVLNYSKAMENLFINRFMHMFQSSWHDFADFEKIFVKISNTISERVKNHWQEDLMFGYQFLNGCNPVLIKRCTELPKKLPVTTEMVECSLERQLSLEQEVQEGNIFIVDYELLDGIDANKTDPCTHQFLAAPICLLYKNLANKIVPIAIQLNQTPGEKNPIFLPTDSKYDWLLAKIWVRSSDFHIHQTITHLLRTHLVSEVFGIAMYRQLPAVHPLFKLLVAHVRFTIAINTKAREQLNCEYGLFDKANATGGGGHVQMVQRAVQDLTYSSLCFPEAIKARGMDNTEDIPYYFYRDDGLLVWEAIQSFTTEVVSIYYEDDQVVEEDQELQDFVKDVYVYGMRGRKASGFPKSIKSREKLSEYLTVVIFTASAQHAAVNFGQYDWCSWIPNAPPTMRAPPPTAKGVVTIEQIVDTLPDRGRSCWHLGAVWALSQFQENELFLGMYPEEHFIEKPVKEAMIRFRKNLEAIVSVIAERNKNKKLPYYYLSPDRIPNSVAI

[2] = Inhibition of Prostaglandin G/H synthase activity in sheep seminal vesicle was determined; format: tissue-based, Ovis aries
In short: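 Sheep seminal vesicle microsomes (32 μg protein) were incubated with [14C]arachidonic acid (0.1 μCi/mL) in pH 7.4 phosphate buffer containing glutathione, epinephrine and EDTA for 10 min at 37 °C. Substrate was removed by two hexane/EtOAc extractions, and aqueous-phase radioactivity was counted by scintillation.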

Mus musculus = test: Inhibition of arachidonic acid induced mouse ear edema at 30 ug/ear; format: functional
In short: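 Male ICR mice (25–28 g), 4–8 per group, received the compound topically in acetone, then 1 mg arachidonic acid on the inner surface of one ear. After 1 h, swelling was taken as the weight difference between challenged and unchallenged ears. Inhibition = (C−T)/C × 100; mean ± SE; Student's t test.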

[3] = biological target: Cyclooxygenase (Homo sapiens) (UniProt P35354+P23219); test: Inhibition of Prostaglandin G/H synthase activity in sheep seminal vesicle was determined 10E-4 […]; format: tissue-based; conditions: Ovis aries, target entry is the homologue from another species
[4] = biological target: Prostaglandin G/H synthase 1 (Ovis aries) (UniProt P05979); test: Inhibition of Prostaglandin G/H synthase activity in sheep seminal vesicle was determined 100 uM
Rattus norvegicus = species on record: Rattus norvegicus; test: Inhibition of lipid peroxidation in rat liver microsomes at 1 uM; format: functional
[5] = biological target: T2, Polyunsaturated fatty acid 5-lipoxygenase (Rattus norvegicus) (UniProt P12527); test: In vitro inhibition against 5-lipoxygenase in RBL-1 cells was determined at 100 uM; format: cell-based
T2 sequence (whole entry): T1 sequence (P12527 whole entry)
In short: (§1)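 Single-concentration test at 100 μM, given as percent inhibition versus control, average of two determinations. RBL-1 cell homogenate (5 × 10⁶ cells) with 2 mM CaCl2 and 0.66 mM arachidonic acid, pH 7.4 phosphate buffer, 3 min at 37 °C. 5-HETE was measured by HPLC absorbance at 235 nm.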

[6] = biological target: Prostaglandin G/H synthase 1 (Ovis aries) (UniProt P05979); test: Inhibition of Prostaglandin G/H synthase activity in sheep seminal vesicle was determined 100 uM; remark: listed apart in the source
[7] = biological target: Prostaglandin G/H synthase 1 (Ovis aries) (UniProt P05979); test: Inhibition of Prostaglandin G/H synthase activity in sheep seminal vesicle was determined at 100 uM
[8] = biological target: T2, Polyunsaturated fatty acid 5-lipoxygenase (Rattus norvegicus); test: In vitro inhibition against 5-lipoxygenase in RBL-1 cells was determined at 10e-4 M; format: cell-based
In short: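 RBL-1 cells grown in RPMI-1640 with 10% heat-inactivated newborn calf serum at 37 °C in 5% CO2, harvested in growth phase, suspended in 50 mM phosphate buffer pH 7.4 (0.25 M sucrose, 1 mM EDTA, 2 mM glutathione) and stored at -70 °C. Homogenate (5 × 10⁶ cells), 2 mM CaCl2 and 0.66 mM arachidonic acid incubated 3 min at 37 °C. MeOH stop, 5-HETE by HPLC at 235 nm. Percent inhibition versus control at 10⁻⁴ M, mean of two determinations.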

[9] = biological target: Prostaglandin G/H synthase 1 (Ovis aries) (UniProt P05979); test: Inhibition of Prostaglandin G/H synthase activity in sheep seminal vesicle was determined; design: concentration or dose not given beside the values; conditions: concentration not given here
[10] = biological target: T2, Polyunsaturated fatty acid 5-lipoxygenase (Rattus norvegicus); test: In vitro inhibition against 5-lipoxygenase in RBL-1 cells was determinedb at 100 uM; format: cell-based; in short: as §1

Chain of Prostaglandin G/H synthase 1 (Ovis aries) (P05979 whole entry, looked up): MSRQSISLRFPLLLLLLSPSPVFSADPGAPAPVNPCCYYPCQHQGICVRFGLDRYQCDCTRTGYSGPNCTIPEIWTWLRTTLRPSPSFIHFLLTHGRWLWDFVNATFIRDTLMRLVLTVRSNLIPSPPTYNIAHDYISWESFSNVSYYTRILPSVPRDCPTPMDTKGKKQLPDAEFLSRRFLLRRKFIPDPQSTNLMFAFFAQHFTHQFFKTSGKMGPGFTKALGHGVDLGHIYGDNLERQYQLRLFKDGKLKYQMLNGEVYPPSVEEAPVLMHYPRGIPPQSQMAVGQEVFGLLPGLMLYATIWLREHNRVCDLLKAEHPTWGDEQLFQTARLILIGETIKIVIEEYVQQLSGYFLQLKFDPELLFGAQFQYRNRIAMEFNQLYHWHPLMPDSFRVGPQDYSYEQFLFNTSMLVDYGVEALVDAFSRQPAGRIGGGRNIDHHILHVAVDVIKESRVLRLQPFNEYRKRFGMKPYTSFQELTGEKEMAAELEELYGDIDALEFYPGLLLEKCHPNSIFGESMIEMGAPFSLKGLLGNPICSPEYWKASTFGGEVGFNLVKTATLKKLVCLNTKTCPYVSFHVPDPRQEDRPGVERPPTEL

| SMILES | IC50 [1] [µM] | IC50 [2] [µM] | further results |
| --- | --- | --- | --- |
| O=C(/C=C/c1ccc(O)c(O)c1)c1ccccc1C(F)(F)F | 0.058 | 230 | – |
| Cc1ccc(C(=O)/C=C/c2ccc(O)c(O)c2)cc1 | 0.076 | 210 | – |
| COc1ccc(OC(C)C)cc1C(=O)/C=C/c1ccc(O)c(O)c1 | 0.014 | 60 | Inhibition (Mus musculus): 34% |
| O=c1c(O)c(-c2ccc(O)c(O)c2)oc2cc(O)cc(O)c12 | – | – | inhibition [3]: 13% |
| O=C(/C=C/c1ccc(O)c(O)c1)c1ccccc1Cl | 0.092 | – | IC50 [4]: 71 µM |
| O=C(/C=C/c1ccc(O)c(O)c1)c1ccccc1O | 0.023 | – | inhibition (Rattus norvegicus): 45%; IC50 [4]: 44 µM |
| COc1cccc(C(=O)/C=C/c2ccc(O)c(O)c2)c1 | 0.0065 | 15 | – |
| COc1ccc(OC)c(C(=O)/C=C/c2ccc(O)c(O)c2)c1 | – | 9.2 | – |
| COc1ccc(C(=O)/C=C/c2ccc(O)c(O)c2)cc1 | 0.02 | 490 | – |
| O=C1CCN(c2ccccc2)N1 [PHENIDONE] | – | 80 | Inhibition (Mus musculus): 24.6% |
| Cc1cccc(C(=O)/C=C/c2ccc(O)c(O)c2)c1 | 0.027 | 71 | – |
| O=C(/C=C/c1ccc(O)cc1)c1ccccc1O | – | 390 | inhibition (Rattus norvegicus): 6% |
| O=C(/C=C/c1ccccc1)c1ccccc1O | – | – | inhibition (Rattus norvegicus): 6%; inhibition [5]: 19%; inhibition [6]: 13% |
| O=C(/C=C/c1ccc(O)c(O)c1)c1c(O)cc(O)cc1O [3,4,2',4',6'-PENTAHYDROXYCHALCONE] | 0.14 | – | inhibition (Rattus norvegicus): 18%; inhibition [6]: 11% |
| O=C(/C=C/c1ccc(O)c(O)c1)c1ccc(O)cc1O [BUTEIN] | 0.0046 | – | inhibition (Rattus norvegicus): 40%; IC50 [4]: 120 µM |
| Cc1ccc(C(=O)/C=C/c2ccc(O)c(O)c2)c(C)c1 | 0.017 | 41 | – |
| COc1ccc(C(=O)/C=C/c2ccc(O)c(O)c2)c(O)c1 [CALYTHROPSIN] | – | 65 | – |
| Cc1ccc(O)c(C(=O)/C=C/c2ccc(O)c(O)c2)c1 | 0.039 | 120 | – |
| CC(C)Oc1ccc(C(=O)/C=C/c2ccc(O)c(O)c2)cc1 | 0.041 | – | inhibition [7]: 11% |

| SMILES | IC50 [1] [µM] | IC50 [2] [µM] | further results |
| --- | --- | --- | --- |
| O=C(/C=C/c1ccc(O)cc1)c1ccc(O)cc1O [ISOLIQUIRITIGENIN] | 35 | – | inhibition (Rattus norvegicus): 9% |
| CCOc1ccc(O)c(C(=O)/C=C/c2ccc(O)c(O)c2)c1 | 0.0053 | 130 | Inhibition (Mus musculus): 42% |
| CC(C)c1ccc(O)c(C(=O)/C=C/c2ccc(O)c(O)c2)c1 | 0.004 | 37 | Inhibition (Mus musculus): 16% |
| CN1C(C(=O)Nc2ccccn2)=C(O)c2ccccc2S1(=O)=O [PIROXICAM] | – | 460 | inhibition [8]: 19% |
| COc1cc(C(=O)/C=C/c2ccc(O)c(O)c2)ccc1O | 0.009 | – | inhibition [7]: 14% |
| COc1ccc(C(=O)/C=C/c2ccc(O)c(O)c2)c(OC)c1 | 0.01 | 160 | – |
| O=C(/C=C/c1ccccc1)c1ccc(O)cc1O [2',4'-DIHYDROXYCHALCONE] | – | 280 | inhibition (Rattus norvegicus): 5% |
| Cc1ccc(C)c(C(=O)/C=C/c2ccc(O)c(O)c2)c1 | 0.016 | 44 | – |
| CC(Cc1ccc(O)c(O)c1)C(C)Cc1ccc(O)c(O)c1 (stereo not given) [NORDIHYDROGUAIARETIC ACID] | – | 210 | – |
| COc1cc(/C=C/C(=O)c2ccccc2O)ccc1O | – | – | inhibition (Rattus norvegicus): 14%; IC50 [4]: 63 µM |
| O=C(/C=C/c1ccc(O)c(O)c1)c1ccccc1 | 0.043 | 34 | inhibition (Rattus norvegicus): 44% |
| O=C(/C=C/c1ccc(O)c(O)c1)c1cc(O)ccc1O | 0.064 | 170 | – |
| CN(C)c1ccc(C(=O)/C=C/c2ccc(O)c(O)c2)cc1 | 0.0047 | 810 | – |
| COc1ccccc1C(=O)/C=C/c1ccc(O)c(O)c1 | 0.027 | 13 | – |
| O=C(/C=C/c1ccc(O)c(O)c1)c1ccc([N+](=O)[O-])cc1 | 0.023 | – | inhibition [9]: 5% |
| O=C(/C=C/c1ccc(O)c(O)c1)c1ccc(O)cc1 | – | 320 | inhibition (Rattus norvegicus): 36% |
| Cc1cc(C)c(C(=O)/C=C/c2ccc(O)c(O)c2)c(C)c1 | 0.4 | 280 | – |
| O=C(O)c1ccccc1Nc1cccc(C(F)(F)F)c1 [FLUFENAMIC ACID] | – | 19 | inhibition [8]: -0.1% |
| CN(C)c1cccc(C(=O)/C=C/c2ccc(O)c(O)c2)c1 | 0.0098 | 41 | – |

| SMILES | IC50 [1] [µM] | IC50 [2] [µM] | further results |
| --- | --- | --- | --- |
| O=C(/C=C/c1ccccc1)c1ccc(O)cc1 | – | – | inhibition (Rattus norvegicus): 5%; inhibition [6]: 20% |
| COc1cc(C(=O)/C=C/c2ccc(O)c(O)c2)cc(OC)c1OC | 0.016 | – | inhibition [7]: 13% |
| COc1ccc(C(=O)/C=C/c2ccc(O)c(O)c2)cc1OC | 0.018 | 140 | – |
| Oc1c(Cc2ccccc2)ccc2ccccc12 | 0.0069 | 24 | Inhibition (Mus musculus): 67% |
| COc1ccc(/C=C/C(=O)c2ccccc2O)cc1O | – | – | inhibition [10]: -4.5%; inhibition [9]: 8.6%; inhibition (Rattus norvegicus): 11% |
| CCOc1ccc(OCC)c(C(=O)/C=C/c2ccc(O)c(O)c2)c1 | 0.0024 | 24 | Inhibition (Mus musculus): -18% |
| COc1ccc(C)cc1C(=O)/C=C/c1ccc(O)c(O)c1 | 0.024 | 30 | Inhibition (Mus musculus): 47% |
| O=C(/C=C/c1ccc(O)c(O)c1)c1ccc(Cl)cc1 | 0.0085 | 1400 | – |
| COc1cccc(OC)c1C(=O)/C=C/c1ccc(O)c(O)c1 | 0.37 | – | inhibition [7]: 15% |
| O=C(/C=C/c1ccccc1)c1c(O)cc(O)cc1O [2',4',6-TRIHYDROXYCHALCONE] | – | – | inhibition [9]: 6.9%; inhibition (Rattus norvegicus): 9% |
| O=C(/C=C/c1ccc(O)cc1)c1c(O)cc(O)cc1O | – | – | inhibition [9]: 3.1%; inhibition (Rattus norvegicus): 8% |
| CCCCOc1ccc(O)c(C(=O)/C=C/c2ccc(O)c(O)c2)c1 | 1 | – | Inhibition (Mus musculus): 33%; inhibition [7]: 4.2% |
| O=C(/C=C/c1ccc(O)c(O)c1)c1cccc(O)c1 | 0.0042 | 140 | inhibition (Rattus norvegicus): 24% |
| COc1ccc(C(=O)/C=C/c2ccc(O)c(OC)c2)cc1 | 12 | – | inhibition [9]: -7.3%; inhibition (Rattus norvegicus): 2.3% |
| CCOc1ccc(OC)c(C(=O)/C=C/c2ccc(O)c(O)c2)c1 | 0.0038 | 26 | – |
| CC(C)Oc1ccc(O)c(C(=O)/C=C/c2ccc(O)c(O)c2)c1 | 0.011 | 140 | – |
| COc1ccc2c(c1)c(CC(=O)O)c(C)n2C(=O)c1ccc(Cl)cc1 [INDOMETHACIN] | – | 0.8 | Inhibition (Mus musculus): 4.8% |
| CCOc1ccc(OC)cc1C(=O)/C=C/c1ccc(O)c(O)c1 | 0.027 | 2 | – |
| COc1cc(/C=C/C(=O)c2ccc(Cl)cc2)ccc1O | 8.9 | 41 | – |
